The full list was thinned out, with hits kept by preference.
Lung fibro prol: blocks proliferation of human lung fibroblasts | viability, % at 10 µM | 85,000 tested, 1.1% active | LL 47 human lung fibroblast viability, ATP luminescence; active compounds read low;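 active means viability at or below 50% in the single dose screen; inactive means viability above 50%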;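 further: compound exposure lasted 72 h before the ATP readout; 100% = median luminescence of untreated cell-only wells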
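Test system: LL 47 human lung fibroblasts / Quantity: 1,150 cells in each well / Medium: IMEM growth medium with 15% fetal bovine serum / Incubation: 72 h compound exposure at 37 °C after overnight plating / Detection: CellTiter-Glo luminescence measuring cellular ATP / Read-out: % viability versus median cells-only luminescence / Benchmarks: cell-only wells, no compound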
H69AR inhibit: growth inhibitors of human H69AR lung tumor cells; H69AR lung tumor viability, ATP luminescence, 72 h; active compounds read low; viability, % at 10 µM; 85,000 tested, 6% active; AID 598;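 active means viability at or below 40%; inactive means viability above 40%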;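 further: multidrug resistant small cell line overexpressing MRP-1 efflux transporter; 100% = mean luminescence of untreated control wells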
HCT116 bCat-KO: beta-catenin-lacking colon tumor cell growth suppression; HCT116 beta-catenin knockout viability, CellTiter-Glo, 60 h; active compounds read low; viability, % at 10 µM; 140,000 tested, 1.5% active; AID 818;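 active means viability at or under a set limit, the compound median less 4 SD, cut at about 6% in these data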;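 further: 0% = Hyamine 1622 control at 20 µM and 100% = untreated cell control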
HUVEC inhibit: inhibitors of human endothelial cell proliferation; 86,000 tested, 1.1% active; viability, % at 10 µM (by protocol); HUVEC proliferation, CellTiter-Glo luminescence, 72 h; active compounds read low;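 active means viability at or below 30%; inactive means viability above 30%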;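 further: 100% = median luminescence of DMSO-only cell control wells on each plate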
PTEN del growth: growth suppressors of cells with PTEN tumor suppressor deletion. HCT116 PTEN-null viability, CellTiter-Glo, 60 h; active compounds read low. 140,000 tested, 1.2% active. viability, % at 10 µM. AID 827;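 active means viability at or below a set limit, 4 SD under the median of all tested compounds, cut at about 3.7% in these data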;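 further: PTEN knockout HCT116 line with beta catenin targeted HCT116 as companion control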
Starred values were filed as active, the others as inactive; . = no result shown.

SMILES	Lung fibro prol	H69AR inhibit	HCT116 bCat-KO	HUVEC inhibit	PTEN del growth
Cn1c(CCN2CCCCC2)nc2cc(NS(=O)(=O)c3ccc(F)cc3)ccc21	94	22*	19	107	42
C=CCOc1ccc2nc(NC(=O)OC)[nH]c2c1	49*	33*	13	47	16
COC(=O)C(CC(=O)c1ccc(Br)cc1)n1ccnc1 (configuration not stated)	28*	88	2.6*	69	2.7*
Cc1nc([N+](=O)[O-])c(Sc2nc3ccccc3n2C)n1Cc1ccccc1	.	.	2.7*	.	1.8*
CC(C)(C)c1cc(NC(=O)c2cc(F)c(F)c(F)c2F)no1	50	35*	30	69	32
Cc1ccc(NC(=S)N(CCN(C)C)Cc2cc3cc(C)cc(C)c3[nH]c2=O)cc1	.	.	46	.	59
CCCN(CCC)CCNC(=O)C1CCN(Cc2nc(-c3ccc(Cl)cc3)oc2C)CC1	36*	59	2.2*	9.9*	2.2*
Cc1cccc(NC(=O)C2SC(=Nc3c(C)cccc3C)C(C(=O)N3CCOCC3)=C2N)c1 (configuration not stated)	.	.	93	.	86
c1coc(-c2nc(-c3ccco3)c(-c3ccco3)nc2-c2ccco2)c1	84	27*	94	69	87
CCN(CC(=O)NC(C)C)Cc1nc2sc3c(c2c(=O)[nH]1)CCC3	93	37*	93	87	89
CC1CCc2cc(F)ccc2N1C(=O)CSc1nnc2c3ccccc3n(C)c2n1 (configuration not stated)	.	.	84	.	88
Cc1ccc(NC(=O)CSc2nnc(-c3ccc(S(=O)(=O)N4CCCC4)cc3)o2)cc1C	92	32*	101	53	89
O=C(CSc1nnc(-c2c[nH]c3ccccc23)o1)N(Cc1ccccc1)c1ccc(F)cc1	108	56	20	82	14
CC(C)OCCCNc1ncnc2c1cnn2-c1ccccc1	110	61	91	96	88
CCOC(=O)C1CCCN(c2nc3ccccc3nc2C(C#N)C(=O)OCCOC)C1 (configuration not stated)	54	75	67	25*	65
COC(=O)c1ccccc1NS(=O)(=O)c1ccc2c3c(cccc13)C(=O)N2	90	83	.	97	.
O=C(Cn1c(=O)c(=O)n(Cc2ccccc2)c2ccc(Cl)cc21)Nc1cccc(F)c1	.	.	64	.	71
COc1ccc(NC(=O)CCCn2c(=O)c3sccc3n(Cc3ccccc3C)c2=O)cc1	.	.	81	.	95
Cc1cccc(NC(=O)C2C3CCC4C(CCC32)C4(Cl)Cl)c1 (configuration not stated)	.	.	79	.	79
CCn1cc(C(=O)NC(=S)Nc2sc3c(c2C(=O)OC)CCCCCC3)cn1	.	.	9	.	2.1*
Clc1ccc2c(N/N=C/c3cccc(Br)c3)ccnc2c1	.	.	2.2*	.	1.7*
CCOc1cc2c3c(c1)C1(C(=O)N3C(C)(C)C=C2C)C(C#N)=C(N)Oc2cc(O)ccc21 (configuration not stated)	83	33*	49	46	41
CC(=O)c1ccc(NC(=O)C(C)n2nc(-c3ccccc3)c3cc(Cl)ccc32)cc1 (configuration not stated)	.	.	64	.	58
COC(=O)c1sccc1NS(=O)(=O)c1ccc(OC)cc1	84	15*	34	70	33
Oc1[nH]c2ccccc2c1N=Nc1nc2ccccc2s1	.	.	1.3*	.	1.6*
SMILES	Lung fibro prol	H69AR inhibit	HCT116 bCat-KO	HUVEC inhibit	PTEN del growth
CCCOC(=O)c1ccc(Oc2c(-c3ccc(OC)cc3O)n[nH]c2C)cc1	88	1.6*	3.5*	25*	13
CC(C)(C)NC(=O)NC(=O)COC(=O)Cc1coc2ccc3ccccc3c12	.	.	96	.	83
O=C(NCc1cccnc1)NC1(C(F)(F)F)Oc2ccc(Cl)cc2O1 (configuration not stated)	70	31*	23	51	21
CC1CCC(C(C)C)C(OC(=O)Cn2c(-c3ccccc3)[n+](C)c3ccccc32)C1 (configuration not stated)	.	.	1.4*	.	1.9*
Cc1ccc(C2C=C(c3ccc4c(c3)OCO4)Nc3ncnn32)cc1 (configuration not stated)	.	83	63	115	62
COc1ccc(CC(=O)Nc2ccc3c(c2)OCO3)cc1S(=O)(=O)N1CCOCC1	102	81	77	104	77
CN1CCN(c2ncnc3c2sc2nc(N4CCOCC4)c4c(c23)CCC4)CC1	100	97	.	86	.
CN(c1ccccc1)S(=O)(=O)c1ccc(NC(=O)c2ccc(-c3ccccc3)cc2)cc1	.	.	35	.	57
CCOC(=O)C1=C(C)Nc2ccccc2N=C1NC(=O)C(CC)c1ccccc1 (configuration not stated)	.	.	89	.	89
COc1cc(C)c(C(C)C)cc1S(=O)(=O)n1cnc(C)c1	56	34*	24	43	28
COCCNc1nc2sc3c(c2c(=O)n1Cc1ccco1)CCCCC3	.	.	86	.	82

Source: PubChem BioAssay
